Data: PMC4212793 (ACS Nano, 2014)

Legend:
[1] = tested on: neonatal rat cardiomyocytes (NRCMs); assay: Cytoprotection against H2O2 oxidative stress, Live/Dead staining; format: cell-based; details: H2O2 200 μM, 2 h; p < 0.001; N = 3
mESC-CMs = assay: Mouse myocardial infarction model, engraftment of DiI-labelled mESC-CMs; format: in vivo, athymic nude mice (Foxn1nu); details: heart sections 4 weeks after MI; p < 0.05; N = 3
Summary of the method: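 Male athymic nude mice (Foxn1nu) underwent MI by left anterior descending coronary artery ligation. Immediately after surgery, 2 × 105 CM-DiI-prelabelled mESC-derived CMs from one differentiation batch, alone or encapsulated in test gel, were injected intramyocardially through 30 G needles at two border-zone sites. PBS and gel-only groups served as controls. Frozen OCT heart sections were fixed in 4% paraformaldehyde before imaging.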

[2] = PA-RGDS self-assembled under similar conditions; cited from earlier work

C16-GTAGLIGQRGDS [PA-RGDS]
viability after H2O2 (Live/Dead staining) compared to NRCMs without encapsulation [1]: significantly improved viability
number of engrafted DiI-positive mESC-CMs at 4 weeks compared to mESC-CMs only (mESC-CMs): significantly higher
storage modulus (G′) [2]: around 100 Pa
